Test system: MS2 coat protein
Assay: apparent Kd, MS2 coat protein; higher = weaker binding; RNA-MaP array; tryptophan 2.4 mM where present
Summary of the method: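 In 100 mM Tris-HCl pH 7.5, 80 mM KCl, 4 mM MgCl2, BSA, DTT, yeast tRNA and Tween-20, SNAP-549-labelled MS2 coat protein was titrated from 0.7 or 1.5 nM, doubling to 3 µM, over designs transcribed by stalled E. coli RNA polymerase on Illumina sequencing-chip clusters. This was done first without ligand, then with ligand held constant. After green signal was normalised to red-channel RNA signal and control-cluster median Fmax, the apparent Kd was taken as the median of filtered per-cluster binding-curve fits.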

[1] = designed as: ON switch for tryptophan, no ligand
[2] = ligand present: tryptophan, designed as: ON switch for tryptophan
[3] = designed as: OFF switch for tryptophan, no ligand
[4] = ligand present: tryptophan, designed as: OFF switch for tryptophan

Sequence	apparent Kd [1]	apparent Kd [2]	apparent Kd [3]	apparent Kd [4]
AAAAUAAAAUAAAAGGUGGAAAUAAGGCGGCGAGGACCGGUACGGCCGCCACUCGCGUACAUGAGGAUCACCCAUGUCUGAAAAU	22.4 nM	27.4 nM		
AAACAUGAGGAUCACCCAUGUAUGUUAUUACGAGGACCGGUACGGCCGCCACUCGAUAGAGUAGAAGUAAAUUGUAAUUCAUGUU			14.3 nM	15.9 nM
AACAUGAGGAUCACCCAUGUACCUUUCGAUCGAGGACCGGUACGGCCGCCACUCGAAAACAUGAGGAUCACCCAUGUUCAACAGG	145 nM	87.4 nM		
AACAUGAGGAUCACCCAUGUCCCAUGUGAACGAGGACCGGUACGGCCGCCACUCGAAUGAGGCGGCACAUGAGGAUCACCCACAU	131 nM	196 nM		
AACAUGAGGAUCACCCAUGUCCCAUGUGAACGAGGACCGGUACGGCCGCCACUCGACCGAGGCGGCACAUGAGGAUCACCCACAU	234 nM	608 nM		
AACGAGUGGCGGCCAUUGGGUGAUCCUCUACGAGGACCGGUACGGCCGCCACUCGAUAACAUGAGGAUCACCCAUGUGCCGAUAA			124 nM	133 nM
AAGCGGGCGACGGCCGCCACUUGCCUGUAAUUAGAGAAGGCACAUGAGGAUCACCCAUGUCCCGCAAGGACCGGGUUGCCUCACU	417 nM	84.5 nM		
AAUACCGGUCCUCGAGGGUGAUCCUCAUGACGAGGACCGGUACGGCCGCCACUCGAUAACAUGAGGAUCACCCAUGUAAUCGAGU			59 nM	56.4 nM
ACAUGAGGAUCACCCAUGUCAUGAGGUUCACGAGGACCGGUACGGCCGCCACUCGACAUGAGGGUCACCCAUGUGAGGAACACCC	305 nM	97 nM		
ACAUGAGGAUCACCCAUGUGUGUAAAUCCUCGAGGACCGGUACGGCCGCCACUCGAUUGAGUGUAAGUUGAAUGUAACAUUCAAC	96.2 nM	30.1 nM		
ACCGAAAGCUCACAUGAGGAUCACCCAUGUCGAGGACCGGUACGGCCGCCACUCGGCAAAUAUAAGGGUGGACGCGUCUCUGCGU			39 nM	79.8 nM
ACGGAUCGGAAACGAUCCGCGGCGCGGGUGCGAGGACCGGUACGGCCGCCACUCGGGUAACAUGAGGAUCACCCAUGUCCGAUUU			101 nM	304 nM
ACGUGGAAAAUUUGUGGUGCUGCCUCAGGCCGAGGACCGGUACGGCCGCCACUCGUACAUGAGGAUCACCCAUGUCGAGUCACUG			25.4 nM	22.2 nM
ACGUUUUAGUCGGCCGCCACUGUUUUCAUGUUCAACAUGAGGAUCACCCAUGUACCUUUUUUUAUCAGGACCGGGACGUAAUAGA	68.5 nM	27.4 nM		
ACUUCGCAUAGGAAAACUAUGUGAAGAAAUCGAGGACCGGUACGGCCGCCACUCGUCCUCAACAUGAGGAUCACCCAUGUAAUAA			20.1 nM	37.8 nM
AGAUUCGACACGGCCGCCACUUGUGGUGGAUUAUCCUGUGUCGAACAUGAGGAUCACCCAUGUACAAGGACCGGGUGUUGAGUCU			136 nM	73.9 nM
AGCAACAAGUCGGCCGCCACUCAUUUAACAUGAGGAUCACCCAUGUGAAUAACAUGAUUGUAAUAGAGGACCGGGACAGUUGCAU	62.5 nM	31 nM		
AGCACGGUGAUGGUAGCCGGACGAUAAGUACGAGGACCGGUACGGCCGCCACUCGAAGUCCUACGACAUGAGGAUCACCCAUGUA	33.2 nM	37.9 nM		
AGCCACUCGAGUGAUCCUCACGAGUGGCUACGAGGACCGGUACGGCCGCCACUCGAAUUAACAUGAGGAUCACCCAUGUAAUCUA	81 nM	53.8 nM		
AGGUACAGCAGGUGAUUCUGGCUGUACCAACGAGGACCGGUACGGCCGCCACUCGAAUAAACAUGAGGAUCACCCAUGUACAAAU	24.6 nM	21.6 nM		
AGGUACGGAAUCCUCAUGUAGUCGUACCAACGAGGACCGGUACGGCCGCCACUCGAAUAAACAUGAGGAUCACCCAUGUAAUAAU	34.4 nM	19.7 nM		
AGUUCCAGGUCGGCCGCCACUGGCGUGGCCGGUCCUCGGACUUACAUGAGGAUCACCCAUGUGAACAGGACCGGGACCGCAUGGG			36.9 nM	28.7 nM
AUUCAUGGAAACAUGACAUACAUAUCCGGUCGAGGACCGGUACGGCCGCCACUCGUUUGGAGGCACAUGAGGAUCACCCAUGUUA	23.9 nM	25.9 nM		
CACAGUGCGAAAUUGAAACCGCACGAUCCUCGAGGACCGGUACGGCCGCCACUCGCGCGGGUCGUACAUGAGGAUCACCCAUGUC	262 nM	371 nM		
CACAUUUUUAGAAGGGCGGUUUCACUCCUGCGAGGACCGGUACGGCCGCCACUCGACAUGAGGAUCACCCAUGUGGAGAAGUUAG			20.5 nM	110 nM

Reference: the EternaBench riboswitch data
